Measurements reported in ChEMBL document CHEMBL3751721, “Development of acridine derivatives as selective Mycobacterium tuberculosis DNA gyrase inhibitors” (Bioorg Med Chem, 2016).
In brackets after ≈: the same amount, converted by molar mass. Activity calls are given as the source filed them. No cut-off for these calls is given here.

What was measured:
[1] = target: DNA gyrase (Pseudomonas aeruginosa) (UniProt P48372+Q9I7C2); test: Inhibition of Pseudomonas aeruginosa DNA gyrase assessed as inhibition of DNA supercoiling; assay type: protein-complex assay
[2] = tested on: Mycobacterium tuberculosis; test: Antimicrobial activity against Mycobacterium tuberculosis H37Rv ATCC 27294 after 28 days by alamar blue assay; assay type: functional; conditions: H37Rv ATCC 27294, 672 h
[3] = target: DNA gyrase subunit B (Mycobacterium smegmatis) (UniProt P0C559); test: Inhibition of Mycobacterium smegmatis GyrB by ATPase assay; conditions: Mycolicibacterium smegmatis
DNA gyrase subunit B (Mycobacterium smegmatis), sequence (P0C559 2-675 limits assumed): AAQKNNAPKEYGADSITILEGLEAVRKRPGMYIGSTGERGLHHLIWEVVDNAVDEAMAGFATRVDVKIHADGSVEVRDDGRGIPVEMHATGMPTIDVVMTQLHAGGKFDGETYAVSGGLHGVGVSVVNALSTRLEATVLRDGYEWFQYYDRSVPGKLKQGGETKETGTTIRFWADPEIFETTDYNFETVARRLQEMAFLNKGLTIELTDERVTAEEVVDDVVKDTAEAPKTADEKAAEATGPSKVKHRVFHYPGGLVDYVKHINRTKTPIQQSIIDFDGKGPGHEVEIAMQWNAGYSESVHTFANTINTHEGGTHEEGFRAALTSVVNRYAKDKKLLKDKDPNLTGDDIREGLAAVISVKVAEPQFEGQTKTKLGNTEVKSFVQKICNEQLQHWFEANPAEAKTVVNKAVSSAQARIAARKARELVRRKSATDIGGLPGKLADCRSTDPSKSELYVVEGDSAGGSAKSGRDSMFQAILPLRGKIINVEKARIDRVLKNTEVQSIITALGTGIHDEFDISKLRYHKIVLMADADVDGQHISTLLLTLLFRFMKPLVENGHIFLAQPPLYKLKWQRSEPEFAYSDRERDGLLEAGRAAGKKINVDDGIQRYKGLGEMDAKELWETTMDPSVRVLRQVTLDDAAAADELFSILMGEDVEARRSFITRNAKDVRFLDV

[4] = target: DNA gyrase subunit A/DNA gyrase subunit B (Mycobacterium tuberculosis (strain ATCC 25618 / H37Rv), UniProt P9WG45+P9WG47); test: Inhibition of Mycobacterium tuberculosis DNA gyrase assessed as inhibition of DNA supercoiling after 30 mins by electrophoresis
DNA gyrase subunit A/DNA gyrase subunit B, sequence (P9WG45 whole entry): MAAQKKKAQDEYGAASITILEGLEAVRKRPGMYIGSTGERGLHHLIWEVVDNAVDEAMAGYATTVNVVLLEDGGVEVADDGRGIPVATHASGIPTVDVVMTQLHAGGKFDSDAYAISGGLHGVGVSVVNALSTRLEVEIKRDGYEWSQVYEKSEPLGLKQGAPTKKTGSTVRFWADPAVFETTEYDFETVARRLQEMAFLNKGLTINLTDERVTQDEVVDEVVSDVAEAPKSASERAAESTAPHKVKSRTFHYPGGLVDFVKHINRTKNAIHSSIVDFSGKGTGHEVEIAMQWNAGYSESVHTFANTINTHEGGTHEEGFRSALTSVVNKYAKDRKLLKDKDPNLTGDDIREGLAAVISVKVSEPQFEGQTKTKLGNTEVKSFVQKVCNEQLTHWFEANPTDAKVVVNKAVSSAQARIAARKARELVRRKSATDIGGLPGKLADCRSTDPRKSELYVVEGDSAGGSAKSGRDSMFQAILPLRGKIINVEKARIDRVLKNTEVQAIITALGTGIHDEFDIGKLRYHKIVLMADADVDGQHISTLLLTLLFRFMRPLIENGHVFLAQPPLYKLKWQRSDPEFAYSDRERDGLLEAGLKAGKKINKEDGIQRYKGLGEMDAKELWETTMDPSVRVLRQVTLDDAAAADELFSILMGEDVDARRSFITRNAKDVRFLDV
DNA gyrase subunit A/DNA gyrase subunit B, sequence (P9WG47 whole entry): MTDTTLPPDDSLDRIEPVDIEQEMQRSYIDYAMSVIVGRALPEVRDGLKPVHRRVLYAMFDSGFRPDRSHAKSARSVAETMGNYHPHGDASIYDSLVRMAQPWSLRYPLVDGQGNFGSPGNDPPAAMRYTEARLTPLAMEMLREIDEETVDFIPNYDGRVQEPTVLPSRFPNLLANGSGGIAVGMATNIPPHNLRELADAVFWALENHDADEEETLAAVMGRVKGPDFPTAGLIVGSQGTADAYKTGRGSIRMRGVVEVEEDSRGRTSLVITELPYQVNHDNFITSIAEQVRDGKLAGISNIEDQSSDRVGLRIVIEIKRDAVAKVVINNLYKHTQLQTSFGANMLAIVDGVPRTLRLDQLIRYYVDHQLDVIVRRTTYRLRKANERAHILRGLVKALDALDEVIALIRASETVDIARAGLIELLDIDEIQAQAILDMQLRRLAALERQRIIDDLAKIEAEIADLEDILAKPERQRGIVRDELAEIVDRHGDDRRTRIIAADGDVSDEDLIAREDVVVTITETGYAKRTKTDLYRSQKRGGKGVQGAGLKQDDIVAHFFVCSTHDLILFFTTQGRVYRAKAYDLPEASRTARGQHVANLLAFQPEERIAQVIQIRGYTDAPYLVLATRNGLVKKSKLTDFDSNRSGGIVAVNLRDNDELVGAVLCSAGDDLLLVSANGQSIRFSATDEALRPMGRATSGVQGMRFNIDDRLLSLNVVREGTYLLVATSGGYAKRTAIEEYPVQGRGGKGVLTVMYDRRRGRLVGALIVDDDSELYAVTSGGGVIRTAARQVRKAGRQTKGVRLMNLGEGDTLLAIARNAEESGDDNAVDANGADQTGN

[5] = tested on: Mycobacterium tuberculosis; test: Inhibition of Mycobacterium tuberculosis DNA topoisomerase 1 assessed as DNA relaxation at 50 uM
Escherichia coli = test: Inhibition of Escherichia coli DNA gyrase assessed as inhibition of DNA supercoiling
[6] = Cytotoxicity against mouse RAW264.7 cells assessed as inhibition of cell growth at 50 uM after 72 hrs by MTT assay; assay type: cell-based
Summary of the method: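 RAW 264.7 mouse macrophages exposed to compound at 50 µM for 72 h. Viability read by MTT conversion to formazan, reported as percent inhibition.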

[7] = target: DNA gyrase (Staphylococcus aureus) (UniProt P0A0K8+P20831); test: Inhibition of Staphylococcus aureus DNA gyrase assessed as inhibition of DNA supercoiling; assay type: protein-complex assay
DNA gyrase (Staphylococcus aureus), sequence (P0A0K8 2-644 limits assumed): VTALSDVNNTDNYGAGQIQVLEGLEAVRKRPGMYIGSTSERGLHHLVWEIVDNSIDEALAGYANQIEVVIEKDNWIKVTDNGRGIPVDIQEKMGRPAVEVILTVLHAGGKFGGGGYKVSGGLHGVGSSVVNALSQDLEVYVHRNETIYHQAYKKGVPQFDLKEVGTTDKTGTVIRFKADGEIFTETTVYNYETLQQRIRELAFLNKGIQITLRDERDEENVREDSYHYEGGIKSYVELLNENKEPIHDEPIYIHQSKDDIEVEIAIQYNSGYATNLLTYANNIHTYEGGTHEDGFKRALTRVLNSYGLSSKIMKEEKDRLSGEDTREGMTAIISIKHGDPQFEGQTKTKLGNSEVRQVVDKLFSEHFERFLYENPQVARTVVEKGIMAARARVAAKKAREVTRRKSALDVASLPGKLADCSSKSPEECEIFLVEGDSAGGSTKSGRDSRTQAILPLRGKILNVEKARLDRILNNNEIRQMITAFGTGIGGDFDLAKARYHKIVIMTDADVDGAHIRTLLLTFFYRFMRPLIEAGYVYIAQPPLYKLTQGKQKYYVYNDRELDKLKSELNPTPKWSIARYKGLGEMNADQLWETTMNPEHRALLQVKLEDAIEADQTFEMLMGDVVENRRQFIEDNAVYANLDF
DNA gyrase (Staphylococcus aureus), sequence (P20831 whole entry partner): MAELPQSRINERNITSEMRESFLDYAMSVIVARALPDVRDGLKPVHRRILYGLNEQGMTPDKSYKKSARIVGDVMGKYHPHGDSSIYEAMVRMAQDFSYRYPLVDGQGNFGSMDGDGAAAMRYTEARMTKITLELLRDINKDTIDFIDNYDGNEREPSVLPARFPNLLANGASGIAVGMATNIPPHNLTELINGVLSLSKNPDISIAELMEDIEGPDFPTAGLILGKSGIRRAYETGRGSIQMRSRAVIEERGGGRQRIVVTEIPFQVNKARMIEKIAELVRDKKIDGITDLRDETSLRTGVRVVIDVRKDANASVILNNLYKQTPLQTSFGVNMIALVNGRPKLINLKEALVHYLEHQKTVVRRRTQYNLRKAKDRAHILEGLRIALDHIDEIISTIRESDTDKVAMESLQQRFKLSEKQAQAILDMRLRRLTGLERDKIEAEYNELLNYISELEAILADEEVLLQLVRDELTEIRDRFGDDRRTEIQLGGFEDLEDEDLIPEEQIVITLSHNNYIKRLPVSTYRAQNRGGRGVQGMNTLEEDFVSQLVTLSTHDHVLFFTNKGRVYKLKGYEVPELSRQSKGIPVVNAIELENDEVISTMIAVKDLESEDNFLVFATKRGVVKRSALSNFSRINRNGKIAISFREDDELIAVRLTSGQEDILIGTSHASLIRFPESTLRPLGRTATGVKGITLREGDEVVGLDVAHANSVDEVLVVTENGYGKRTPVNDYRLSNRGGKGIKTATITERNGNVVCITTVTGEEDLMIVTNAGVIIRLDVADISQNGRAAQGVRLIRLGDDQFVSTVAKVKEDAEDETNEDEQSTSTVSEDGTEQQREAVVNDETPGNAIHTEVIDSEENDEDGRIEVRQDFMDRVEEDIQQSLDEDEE

Row | Compound | inhibition [1] | MIC [2] | inhibition [3] | IC50 [4] | inhibition [5] | inhibition (Escherichia coli) | inhibition at 72 h, 50 µM [6] | inhibition [7]
1 | Cc1ccc(NC(=S)Nc2ccc(Nc3c4ccccc4nc4ccc(C)cc34)cc2)cc1 | inactive | 55.7 µM (≈ 25 µg/mL) | inactive | 26.9 µM | inactive | inactive | 35% | inactive
2 | Cc1ccc(NC(=O)Nc2ccc(Nc3c4ccccc4nc4ccc(C)cc34)cc2)cc1 | inactive | 57.8 µM (≈ 25 µg/mL) | inactive | 29.6 µM | inactive | inactive | 43.1% | inactive
3 | O=C(Nc1ccc(Cl)cc1)Nc1ccc(Nc2c3ccccc3nc3ccc(Cl)cc23)cc1 | inactive | 13.2 µM (≈ 6.25 µg/mL) | inactive | 11.8 µM | inactive | inactive | 17.1% | inactive
4 | O=C(Nc1ccc(Nc2c3ccccc3nc3ccccc23)cc1)Nc1ccc([N+](=O)[O-])cc1 | inactive | 27.8 µM (≈ 12.5 µg/mL) | inactive | 26.8 µM | inactive | inactive | 19.2% | inactive
5 | S=C(Nc1ccc(Cl)cc1)Nc1ccc(Nc2c3ccccc3nc3ccc(Cl)cc23)cc1 | inactive | > 51.1 µM | inactive | 31.5 µM | inactive | inactive | 6.7% | inactive
6 | O=S(=O)(Nc1ccc(Nc2c3ccccc3nc3ccc(Cl)cc23)cc1)c1ccccc1 | inactive | 27.2 µM (≈ 12.5 µg/mL) | inactive | 9.2 µM | inactive | inactive | 14.5% | inactive
7 | Cc1ccc2nc3ccccc3c(Nc3ccc(NS(=O)(=O)c4ccc([N+](=O)[O-])cc4)cc3)c2c1 | inactive | 12.9 µM (≈ 6.25 µg/mL) | inactive | 8.34 µM | inactive | inactive | 27% | inactive
8 | Cc1ccc(S(=O)(=O)Nc2ccc(Nc3c4ccccc4nc4ccccc34)cc2)cc1 | inactive | 28.4 µM (≈ 12.5 µg/mL) | inactive | 9.3 µM | inactive | inactive | 28.4% | inactive
9 | Cc1ccc2nc3ccccc3c(Nc3ccc(NC(=O)Nc4ccc(Cl)cc4)cc3)c2c1 | inactive | 27.6 µM (≈ 12.5 µg/mL) | inactive | 11.4 µM | inactive | inactive | 25.9% | inactive
10 | O=S(=O)(Nc1ccc(Nc2c3ccccc3nc3ccccc23)cc1)c1ccc(Cl)cc1 | inactive | 27.2 µM (≈ 12.5 µg/mL) | inactive | 23.8 µM | inactive | inactive | 34.2% | inactive
11 | S=C(Nc1ccccc1)Nc1ccc(Nc2c3ccccc3nc3ccc(Cl)cc23)cc1 | inactive | 27.5 µM (≈ 12.5 µg/mL) | inactive | 29.3 µM | inactive | inactive | 11.7% | inactive
12 | Cc1ccc(S(=O)(=O)Nc2ccc(Nc3c4ccccc4nc4ccc(C)cc34)cc2)cc1 | inactive | 27.6 µM (≈ 12.5 µg/mL) | inactive | 9.8 µM | inactive | inactive | 27.8% | inactive
13 | O=[N+]([O-])c1ccc(NC(=S)Nc2ccc(Nc3c4ccccc4nc4ccc(Cl)cc34)cc2)cc1 | inactive | > 50 µM | inactive | 28.8 µM | inactive | inactive | 30.4% | inactive
14 | CO[C@@H]1[C@@H](OC(N)=O)[C@@H](O)[C@H](Oc2ccc3c(O)c(NC(=O)c4ccc(O)c(CC=C(C)C)c4)c(=O)oc3c2C)OC1(C)C [NOVOBIOCIN] |  | > 50 µM |  |  |  |  |  | 
15 | Cc1ccc2nc3ccccc3c(Nc3ccc(NC(=S)Nc4ccc([N+](=O)[O-])cc4)cc3)c2c1 | inactive | > 52.1 µM | inactive | 24.8 µM | inactive | inactive | 28.8% | inactive
16 | O=C(Nc1ccccc1)Nc1ccc(Nc2c3ccccc3nc3ccccc23)cc1 | inactive | > 61.8 µM | inactive | 32.6 µM | inactive | inactive | 30.4% | inactive
17 | O=[N+]([O-])c1ccc(NC(=S)Nc2ccc(Nc3c4ccccc4nc4ccccc34)cc2)cc1 | inactive | 13.4 µM (≈ 6.25 µg/mL) | inactive | 13.1 µM | inactive | inactive | 20.8% | inactive
18 | Cc1ccc(NC(=O)Nc2ccc(Nc3c4ccccc4nc4ccc(Cl)cc34)cc2)cc1 | inactive | 13.8 µM (≈ 6.25 µg/mL) | inactive | 12.5 µM | inactive | inactive | 29.2% | inactive
19 | O=S(=O)(Nc1ccc(Nc2c3ccccc3nc3ccc(Cl)cc23)cc1)c1ccc(Cl)cc1 | inactive | 25.1 µM (≈ 12.4 µg/mL) | inactive | 12.4 µM | inactive | inactive | 14.2% | inactive
20 | Cc1ccc(NC(=O)Nc2ccc(Nc3c4ccccc4nc4ccccc34)cc2)cc1 | inactive | 14.9 µM (≈ 6.25 µg/mL) | inactive | 13.1 µM | inactive | inactive | 18.4% | inactive
21 | COc1c(N2C[C@@H]3CCCN[C@@H]3C2)c(F)cc2c(=O)c(C(=O)O)cn(C3CC3)c12 [MOXIFLOXACIN] |  | 1.26 µM (≈ 0.506 µg/mL) |  |  |  |  | 1.26% | 
22 | Cc1ccc(S(=O)(=O)Nc2ccc(Nc3c4ccccc4nc4ccc(Cl)cc34)cc2)cc1 | inactive | > 52.8 µM | inactive | 22.8 µM | inactive | inactive | 38.5% | inactive
23 | Cc1ccc2nc3ccccc3c(Nc3ccc(NC(=O)Nc4ccccc4)cc3)c2c1 | inactive | 29.9 µM (≈ 12.5 µg/mL) | inactive | 22.1 µM | inactive | inactive | 24.8% | inactive
24 | O=C(Nc1ccc(Cl)cc1)Nc1ccc(Nc2c3ccccc3nc3ccccc23)cc1 | inactive | 28.5 µM (≈ 12.5 µg/mL) | inactive | 10.4 µM | inactive | inactive | 26.2% | inactive
25 | O=S(=O)(Nc1ccc(Nc2c3ccccc3nc3ccccc23)cc1)c1ccccc1 | inactive | 14.7 µM (≈ 6.25 µg/mL) | inactive | 15.1 µM | inactive | inactive | 42.1% | inactive
26 | Cc1ccc2nc3ccccc3c(Nc3ccc(NC(=S)Nc4ccccc4)cc3)c2c1 | inactive | 7.2 µM (≈ 3.13 µg/mL) | inactive | 6.3 µM | inactive | inactive | 10.8% | inactive
27 | NNC(=O)c1ccncc1 [ISONIAZID] |  | 0.66 µM (≈ 0.0905 µg/mL) |  | > 50 µM |  |  |  | 
28 | O=[N+]([O-])c1ccc(S(=O)(=O)Nc2ccc(Nc3c4ccccc4nc4ccc(Cl)cc34)cc2)cc1 | inactive | 24.8 µM (≈ 12.5 µg/mL) | inactive | 8.1 µM | inactive | inactive | 30.4% | inactive
29 | CO[C@H]1/C=C/O[C@@]2(C)Oc3c(C)c(O)c4c(O)c(c(/C=N/N5CCN(C)CC5)c(O)c4c3C2=O)NC(=O)/C(C)=C\C=C\[C@H](C)[C@H](O)[C@@H](C)[C@@H](O)[C@@H](C)[C@H](OC(C)=O)[C@@H]1C [RIFAMPIN] |  | 0.23 µM (≈ 0.189 µg/mL) |  | > 50 µM |  |  |  | 
30 | Cc1ccc2nc3ccccc3c(Nc3ccc(NC(=S)Nc4ccc(Cl)cc4)cc3)c2c1 | inactive | 26.7 µM (≈ 12.5 µg/mL) | inactive | 11.2 µM | inactive | inactive | 26% | inactive
